TCR CD3 inh: inhibitors of human TCR-CD3 interaction, primary screen, biochemical, fluorescence, TAMRA-labeled TCR probe; AID 651800, 2012; inhibition, % at 9.4 µM; T-cell receptor (TCR); 360,000 tested, 0.37% active; in the data active = inhibition above about 19%;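 note: recombinant mutant TCR 2C K166C tagged with TAMRA read by polarization; 0% = receptor in buffer alone and 100% = receptor with positive control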
rCAG RNA binder: binders of r(CAG) RNA repeats, primary screen, biochemical, fluorescence. 370,000 tested, 1.3% active. inhibition, % at 3 µM. r(CAG) RNA repeat, TO-PRO-1 dye displacement fluorescence;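 active = inhibition above the plate cutoff, the mean of all test compounds on that plate plus 3 SD, cut at about 35% in these data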;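 note: 0% = DMSO alone and 100% = 100 µM mitoxantrone as full dye displacement; higher means more dye released from RNA so lower well fluorescence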
mABHD4 FP: ABHD4 inhibitors, primary screen, biochemical, fluorescence polarization, mouse | purified mABHD4, FP-Rh probe fluorescence polarization | AID 720543, 2013 | 370,000 tested, 0.54% active | (Lyso)-N-acylphosphatidylethanolamine lipase (Mus musculus), Q8VD66 | inhibition, % at 8.92 µM;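 active = inhibition exceeding the mean over every tested compound plus 3 SD, cut at about 30% in these data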;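 note: 0% = plate median of compound wells and 100% = S159A mutant with DMSO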
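Test system: mABHD4 protein; Read-out basis: % inhibition; Incubation: 45 min + 60 min at 25 °C; Repeats: single replicate; Technique: fluorescence polarization with parallel and perpendicular emission, 525/598 nm; Compound: 8.92 µM, single dose; Benchmarks: full inhibition S159A mutant plus DMSO, zero as sample-well median.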
SIAE primary: human SIAE inhibitors, primary screen, biochemical, fluorescence polarization, FP-Rh probe, 1536-well HTS; Sialate O-acetylesterase (Homo sapiens), Q9HAT2; SIAE FP-Rh probe binding; inhibition, % at 9.66 µM; 370,000 tested, 0.69% active; AID 1053197, 2014;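 active = inhibition above a cutoff: mean of compounds within the control limits plus 3 SD of those, cut at about 17% in these data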;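 note: 0% = plate median of compound wells and 100% = probe without SIAE protein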
Target sequence (Q9HAT2 whole entry, looked up): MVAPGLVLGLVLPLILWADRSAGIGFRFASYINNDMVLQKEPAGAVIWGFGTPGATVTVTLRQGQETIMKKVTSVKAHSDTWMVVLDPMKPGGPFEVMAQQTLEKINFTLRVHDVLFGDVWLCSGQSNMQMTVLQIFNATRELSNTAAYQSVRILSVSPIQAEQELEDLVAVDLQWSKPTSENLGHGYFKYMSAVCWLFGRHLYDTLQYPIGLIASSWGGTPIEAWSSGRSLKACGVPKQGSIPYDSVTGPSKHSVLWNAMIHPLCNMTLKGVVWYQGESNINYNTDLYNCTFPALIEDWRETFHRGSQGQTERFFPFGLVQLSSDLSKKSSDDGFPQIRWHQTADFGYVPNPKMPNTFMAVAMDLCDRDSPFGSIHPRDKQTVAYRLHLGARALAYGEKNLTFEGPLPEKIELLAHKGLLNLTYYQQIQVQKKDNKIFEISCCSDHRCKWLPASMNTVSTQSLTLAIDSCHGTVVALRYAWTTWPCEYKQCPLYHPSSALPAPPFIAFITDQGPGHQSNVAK
HTRA1 inhibitor: HTRA1 serine protease inhibitors, primary screen, biochemical, fluorescence polarization, HTS; inhibition, % at 5.96 µM; 340,000 tested, 0.5% active; AID 504803, 2011; recombinant HTRA1, FP-rhodamine activity-based probe; in the data active = inhibition above about 36%;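 note: 0% = enzyme with DMSO and 100% = wells lacking enzyme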
PRMT1 inh: PRMT1 methyltransferase inhibitors, primary screen, biochemical, fluorescence polarization; recombinant PRMT1, activity-based probe fluorescence polarization; inhibition, % at 2.79 µM; 370,000 tested, 1.3% active; AID 652257, 2013;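 active = inhibition above about 21% made by adding two undisclosed values, limit read from the data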
PRMT1 inh conf: PRMT1 methyltransferase inhibitors, confirmation, biochemical, fluorescence polarization, triplicate. 3,300 tested, 42% active. inhibition, % at 2.79 µM. recombinant His-PRMT1, activity-based probe fluorescence polarization. AID 687036, 2013. shares compounds with PRMT1 inh;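 active = mean inhibition across replicates above the hit cutoff derived for the earlier primary screen, cut at about 22% in these data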
An asterisk follows results filed as active; x = not tested or not shown. Compounds with a hit are over-represented: about 3.5% of the library has one in this group of screens.

SMILES | TCR CD3 inh | rCAG RNA binder | mABHD4 FP | SIAE primary | HTRA1 inhibitor | PRMT1 inh | PRMT1 inh conf
COC(=O)[C@]12C[C@H](CC(=O)NCc3cccs3)C(=O)N(Cc3ccc(Cl)cc3Cl)C1=C[C@H](COCc1ccccc1)O[C@@H]2C | x | 8 | -10 | 0 | x | -1 | x
CCOC(=O)[C@]12CCCC3=C1N(CCC3)C(=O)[C@@H](CC(=O)NCCCOC)C2 | x | 0 | -3 | 2 | x | -6 | x
O=C(Cc1cccs1)NC1CCCCN(Cc2cccc(Cl)c2)C1=O (stereo not drawn) | x | 2 | -2 | 7 | x | -4 | x
COc1ccc(N2CSC3=C(C#N)C(c4cc(OC)c(OC)cc4OC)CC(=O)N3C2)c(OC)c1 (stereo not drawn) | -5 | 23 | 22 | 6 | 9 | 39* | 63*
CC(C)C[C@H](NC(C)(C)C(=O)NC1CCCCC1)C(=O)NCC(c1ccccc1)c1ccccc1 | x | x | -1 | 3 | x | -3 | x
O=c1c2ccccc2sn1-c1ccccc1F | 1 | 1 | 4 | 9 | 1 | 89* | 96*
O=C(CSc1nc2nc(-c3cccs3)cc(C(F)(F)F)c2c(=O)[nH]1)C(F)(F)F | 2 | 13 | -2 | 4 | -6 | 58* | 84*
COc1ccc(/C=N/Nc2cc(C)nc3c(C)cccc23)cc1 | -4 | 20 | 9 | -4 | -22 | -5 | x
OCc1nc2ccccc2n1CCCc1ccccc1 | -3 | -1 | 3 | 7 | 2 | -1 | x
COc1ccccc1N1C(=O)c2cccc3c(N(C)CCO)ccc(c23)C1=O | 11 | -83 | 0 | -10 | 0 | 66* | 47*
Cc1cc(C)n(CCc2nc(-c3cccs3)cs2)n1 | 1 | -4 | 6 | -1 | -4 | 6 | x
O=C(N/N=C\c1cccc([N+](=O)[O-])c1O)C1COc2ccccc2O1 (stereo not drawn) | 15 | 14 | 15 | 9 | 3 | -1 | x
CCCn1c(NC(=O)c2ccccc2)nc(Cc2ccccc2)c1-c1ccc(OC)cc1 | x | 5 | 8 | -1 | x | 2 | x
COc1ccc(N2C(=O)CC(NC3CC3)C2=O)cc1 (stereo not drawn) | 6 | 0 | 1 | 9 | 7 | 32* | 2
Cc1cccc(C)c1Nc1n[nH]c(=S)s1 | 6 | 4 | 1 | 11 | 1 | 32* | 8
O=C(Nc1cc(S(=O)(=O)N2CCOCC2)ccc1N1CCCC1)c1cc2c(s1)CCCC2 | x | x | -3 | -1 | x | -4 | x
O=C(Cn1c(=O)c2c3c(sc2n(Cc2ccccc2)c1=O)CCCC3)NCCO | 3 | -4 | -1 | -11 | -4 | 0 | x
COc1ccc(S[C@]2(C(=O)N3CCN(C(C)=O)CC3)CC(=O)N(C(=O)Nc3ccc(C)c(Cl)c3)[C@@H]2c2ccc(OC)cc2)cc1 | x | 11 | -23 | -6 | x | 3 | x
Cc1ccc(N=Cc2c(O)n(C)c(=O)n(C)c2=O)nc1 | 2 | 1 | -1 | 0 | 2 | 29* | -5
CCCC#Cc1ccc(CC[C@H]2O[C@H]3CC[C@@H](CO)O[C@H]3C[C@H]2NC(=O)CN2CCOCC2)cc1 | x | 0 | -5 | -3 | x | 0 | x
O=C(CC1SC(=O)NC1=O)Nc1ccc(Cl)cc1 (stereo not drawn) | 6 | 13 | -6 | 1 | 2 | 40* | 39*
Cc1nc2ccc(S(=O)(=O)NCC(=O)NCc3ccc4c(c3)OCO4)cc2s1 | 7 | 4 | -8 | -9 | 0 | 49* | 1
CC(=O)CSc1cc(-c2ccccc2)nc2ncnn12 | -10 | -5 | 1 | -4 | 0 | 28* | 37*
CC(=Nc1ccccc1O)c1sc2ccccc2c1O | -3 | 4 | 16 | 5 | 27 | 34* | 25*
Cc1ccnc(NC(=S)N2CC3CN(c4cccc(C(F)(F)F)c4)CC3C2)c1 (stereo not drawn) | x | x | 13 | -1 | x | 25* | 23*
SMILES | TCR CD3 inh | rCAG RNA binder | mABHD4 FP | SIAE primary | HTRA1 inhibitor | PRMT1 inh | PRMT1 inh conf
Cc1[nH]c2ccccc2c1CC(=O)Nc1ccc(Nc2ccccc2)cc1 | -10 | 13 | 11 | 15 | x | 9 | x
O=C1CCCN1CCC1CCN(C2CC(=O)N(c3ccc(F)cc3)C2=O)CC1 (stereo not drawn) | 9 | -1 | 7 | 0 | 0 | 48* | 7
CC(C)NC(=S)NNc1nc2ccccc2s1 | -3 | 7 | 10 | 0 | -3 | 60* | 57*
CC1CCCC(NC(=O)NC(=O)CCl)C1C (stereo not drawn) | 11 | -1 | 3 | -2 | 2 | 0 | x
O=C(CSC1=Nc2ccccc2C2CC=NN12)Nc1ccc(F)cc1Cl (stereo not drawn) | 2 | -1 | 2 | 2 | -15 | 32* | 43*
CCCCCC[N+](C)(C)CCSSCC[N+](C)(C)CCCCCC | 9 | 3 | 7 | -2 | 0 | 91* | 56*
CCc1cc(C(=O)O)c(NC(=O)/C=C/c2ccc(OC)cc2)s1 | 7 | 25 | 4 | -19 | -5 | 0 | x
COCCn1c(C)cc(C(=O)CSc2ccc(NC(C)=O)cc2)c1C | 5 | 0 | -1 | 0 | -1 | 25* | 25*
O=C(COC(=O)c1c(F)cccc1F)NCc1ccc2c(c1)OCO2 | 5 | 2 | -5 | -1 | -2 | -5 | x
N/C(=N\OC(=O)c1ccc2ccccc2c1)c1ccccn1 | -4 | 0 | -6 | -8 | -17 | 3 | x
Cc1ccnc(Nc2nc(-c3ccc(O)cc3)cs2)c1 | -5 | 12 | 8 | 7 | 16 | 2 | x
Cc1cc(C)c2c(=O)n(CC(=O)Nc3cccc(F)c3)sc2n1 | 1 | 0 | 9 | 6 | -1 | 90* | 84*
Nc1ncnc(Sc2ncccn2)c1[N+](=O)[O-] | 5 | -5 | -1 | -1 | 0 | 53* | 16
S=P(N1CC1)(N1CC1)N1CC1 | 6 | 2 | -7 | 7 | 1 | 40* | 10
CC1=CC(C)(C)Nc2ccccc21 | -3 | 3 | 6 | 4 | -2 | 4 | x
Cc1ccc(-n2nnnc2C(Cl)(Cl)c2nnnn2-c2ccc(C)cc2)cc1 | 7 | -2 | 0 | 5 | 8 | 48* | 90*
O=C(NC1CCCCN(Cc2ccc(OC(F)(F)F)cc2)C1=O)c1ccc2ccccc2c1 (stereo not drawn) | x | 2 | -5 | -15 | x | 1 | x
COC(=O)C(Cc1ccccc1)NC(=O)CCc1c[nH]c2ccccc12 (stereo not drawn) | 2 | -2 | 0 | -3 | -4 | 2 | x
Cc1nc2scc(-c3ccccc3)c2c(=O)n1N=C1C=CC(=O)C=C1 | -1 | 3 | 10 | 16 | x | 90* | 94*
O=C(Cn1sc2ccccc2c1=O)Nc1ccc(F)cc1 | -2 | 2 | 14 | 8 | -2 | 91* | 91*
Cc1ccc(NC(=O)Cn2sc3nc(C)cc(C)c3c2=O)c(Cl)c1 | -4 | 2 | 2 | -2 | 5 | 79* | 88*

Source: PubChem BioAssay
